Key:
Type in all cases: in vivo, mouse
obese high-fat-fed mice = assay: body weight and food intake in obese high-fat-fed mice
WT and Gipr−/− mice = assay: intraperitoneal glucose tolerance test in WT and Gipr−/− mice
[1] = test system: brain neuronal activity (cFos); assay: whole-brain cFos analysis; details: 120 min
Outline: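 Chow-fed male C57BL/6J mice were acclimated with daily s.c. PBS for 4 days. On day 5 they received s.c. GIPR agonist (10 nmol/kg), PYY analog (100 nmol/kg), GDF15 (2 nmol/kg) or combinations. Mice were formalin-perfused 120 min post-dose, and brains were iDISCO+-cleared, cFos-immunostained (rabbit, 1:200), light-sheet imaged and registered. Counts came from voxel-based statistics within PBN_D/PBN_V hotspots defined by averaged PYY- and GDF15-group signal. Vehicle n = 8.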

[2] = agent alone, dosed once daily, 72-h dosing period, n = 6 per group

Molecule: LAGIPRA
- weight loss in combination with the LAPYY analog (obese high-fat-fed mice; LAGIPRA 10 nmol/kg plus LAPYY analog, once daily): only delivered greater weight loss in combination with a low dose of the LAPYY analog
- body weight (obese high-fat-fed mice; [2]): reduced
- food intake (obese high-fat-fed mice; [2]): reduced
- blood glucose in intraperitoneal glucose tolerance test (WT and Gipr−/− mice): lowering blood glucose

B1: GDF15: recombinant human GDF15, cytokine used as aversive agent (protein, UniProt Q99988 195-308, looked up)
Growth/differentiation factor …: ARARNGDHCPLGPGRCCRLHTVRASLEDLGWADWVLSPREVQVTMCIGACPSQFRAANMHAQIKTSLHRLKPDTVPAPCCVPASYNPMVLIQKTDTGVSLQTYDDLLAKDCHCI
- number of cFos+ cells in the BST [1]: increased numbers
- number of cFos+ cells in the NTS and DMX [1]: increased number
- brain regions with decreased cFos expression ([1]; GDF15 2 nmol/kg s.c., vs vehicle, n = 8): decreased cFos expression in nine regions
- brain regions with increased cFos expression ([1]; GIPRA 10, PYY 100, GDF15 2 nmol/kg s.c., vs vehicle, n = 8): increased cFos expression in seven brain areas

Source: PMC9233244 (Diabetes, 2022)
